Measured values as given in ChEMBL document CHEMBL2040727, “Substituted thiazoles VI. Synthesis and antitumor activity of new 2-acetamido- and 2 or 3-propanamido-thiazole analogs” (2012).

Columns and labels:
Type in all cases: functional
HCT-116 = test: Growth inhibition of human HCT116 cells at 10 uM after 48 hrs by coulter counter analysis; conditions: HCT-116, 48 h, read-out: GI
How it was run: (§1)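 Single-dose NCI 60-line panel screen of test compounds. Cells grown in RPMI 1640 with 10% FBS. Compounds dissolved in DMSO, then diluted in phosphate buffer saline (final DMSO below 1%). Wells run in duplicate at 6 × 10⁴ cells/ml. Controls held PBS and DMSO at matching dilutions. Incubation 48 h at 37 °C under humidified 5% CO2. Cells diluted tenfold in saline and counted by Coulter counter. Percent growth inhibition taken from mean-graph of treated-cell growth.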

COLO 205 = test: Growth inhibition of human COLO205 cells at 10 uM after 48 hrs by coulter counter analysis; conditions: COLO 205, 48 h, read-out: GI; how it was run: as §1
RXF 393 = test: Growth inhibition of human RXF393 cells at 10 uM after 48 hrs by coulter counter analysis; conditions: RXF 393, 48 h, read-out: GI; how it was run: as §1
HL-60(TB) = test: Growth inhibition of human HL-60(TB) cells at 10 uM after 48 hrs by coulter counter analysis; conditions: HL-60, 48 h, read-out: GI
How it was run: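 Cells grown in RPMI 1640 with 10% FBS. Compound was dissolved in DMSO and diluted in PBS (under 1% DMSO final), then added in duplicate wells to culture at 6 × 10⁴ cells/ml. PBS/DMSO vehicle controls were included. Incubated at 37 °C, humidified 5% CO₂, for 48 h. Cells were diluted 10-fold in saline and Coulter-counted. Single-dose NCI-60 screen, read as percent growth inhibition.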

UO-31 = test: Growth inhibition of human UO31 cells at 10 uM after 48 hrs by coulter counter analysis; conditions: UO-31, 48 h, read-out: GI
How it was run: (§2)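 Single-dose screen in the NCI 60 cell line panel. Cells grown in RPMI 1640 with 10% FBS. Compounds dissolved in DMSO and diluted in phosphate buffered saline, final DMSO under 1%. Duplicate wells seeded from culture at 6 × 10⁴ cells/ml. Incubated 48 h at 37 °C, humidified, 5% CO2. Cells diluted tenfold in saline and Coulter-counted. Percent growth inhibition computed against PBS/DMSO controls.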

HCT-15 = test: Growth inhibition of human HCT15 cells at 10 uM after 48 hrs by coulter counter analysis; conditions: HCT-15, 48 h, read-out: GI; how it was run: as §1
U-251 = test: Growth inhibition of human U251 cells at 10 uM after 48 hrs by coulter counter analysis; conditions: U-251, 48 h, read-out: GI; how it was run: as §2
MDA-MB-231 = test: Growth inhibition of human MDA-MB-231 cells at 10 uM after 48 hrs by coulter counter analysis; conditions: MDA-MB-231, 48 h, read-out: GI; how it was run: as §1
SF-539 = test: Growth inhibition of human SF539 cells at 10 uM after 48 hrs by coulter counter analysis; conditions: SF-539, 48 h, read-out: GI; how it was run: as §1
OVCAR-4 = test: Growth inhibition of human OVCAR4 cells at 10 uM after 48 hrs by coulter counter analysis; conditions: OVCAR-4, 48 h, read-out: GI; how it was run: as §1
NCI-H226 = test: Growth inhibition of human NCI-H226 cells at 10 uM after 48 hrs by coulter counter analysis; conditions: NCI-H226, 48 h, read-out: GI; how it was run: as §1
SK-MEL-28 = test: Growth inhibition of human SK-MEL-28 cells at 10 uM after 48 hrs by coulter counter analysis; conditions: SK-MEL-28, 48 h, read-out: GI; how it was run: as §1
KM12 = test: Growth inhibition of human KM12 cells at 10 uM after 48 hrs by coulter counter analysis; conditions: KM12, 48 h, read-out: GI; how it was run: as §1
CAKI-1 = test: Growth inhibition of human Caki1 cells at 10 uM after 48 hrs by coulter counter analysis; conditions: CAKI-1, 48 h, read-out: GI; how it was run: as §1
RPMI-8226 = test: Growth inhibition of human RPMI8226 cells at 10 uM after 48 hrs by coulter counter analysis; conditions: RPMI-8226, 48 h, read-out: GI; how it was run: as §1
BT-549 = test: Growth inhibition of human BT549 cells at 10 uM after 48 hrs by coulter counter analysis; conditions: BT-549, 48 h, read-out: GI; how it was run: as §1
PC-3 = test: Growth inhibition of human PC3 cells at 10 uM after 48 hrs by coulter counter analysis; conditions: PC-3, 48 h, read-out: GI; how it was run: as §1
SR = test: Growth inhibition of human SR cells at 10 uM after 48 hrs by coulter counter analysis; conditions: read-out: GI; how it was run: as §2
MDA-MB-468 = test: Growth inhibition of human MDA-MB-468 cells at 10 uM after 48 hrs by coulter counter analysis; conditions: MDA-MB-468, 48 h, read-out: GI; how it was run: as §1
NCI-H460 = test: Growth inhibition of human NCI-H460 cells at 10 uM after 48 hrs by coulter counter analysis; conditions: NCI-H460, 48 h, read-out: GI; how it was run: as §1
UACC-257 = test: Growth inhibition of human UACC257 cells at 10 uM after 48 hrs by coulter counter analysis; conditions: UACC-257, 48 h, read-out: GI; how it was run: as §2
SK-OV-3 = test: Growth inhibition of human SKOV3 cells at 10 uM after 48 hrs by coulter counter analysis; conditions: SK-OV-3, 48 h, read-out: GI; how it was run: as §1
TK-10 = test: Growth inhibition of human TK10 cells at 10 uM after 48 hrs by coulter counter analysis; conditions: TK-10, 48 h, read-out: GI; how it was run: as §2

Row | Compound | inhibition of growth at 10 µM (HCT-116) | inhibition of growth at 10 µM (COLO 205) | inhibition of growth at 10 µM (RXF 393) | inhibition of growth at 10 µM (HL-60(TB)) | inhibition of growth at 10 µM (UO-31) | inhibition of growth at 10 µM (HCT-15) | inhibition of growth at 10 µM (U-251) | inhibition of growth at 10 µM (MDA-MB-231) | inhibition of growth at 10 µM (SF-539) | inhibition of growth at 10 µM (OVCAR-4) | inhibition of growth at 10 µM (NCI-H226) | inhibition of growth at 10 µM (SK-MEL-28) | inhibition of growth at 10 µM (KM12) | inhibition of growth at 10 µM (CAKI-1) | inhibition of growth at 10 µM (RPMI-8226) | inhibition of growth at 10 µM (BT-549) | inhibition of growth at 10 µM (PC-3) | inhibition of growth at 10 µM (SR) | inhibition of growth at 10 µM (MDA-MB-468) | inhibition of growth at 10 µM (NCI-H460) | other results
1 | Cc1cnc(NC(=O)CN2CCN(C)CC2)s1 | < 10% | < 10% | < 10% | < 10% | 10.2% | < 10% | < 10% | < 10% | < 10% | < 10% | < 10% | < 10% | < 10% | < 10% | < 10% | < 10% | < 10% | 51.8% | < 10% | < 10% | 
2 | Cc1cnc(NC(=O)CN2CCN(c3ccccc3)CC2)s1 | < 10% | < 10% | < 10% | < 10% | 13.1% | < 10% | < 10% | < 10% | < 10% | < 10% | < 10% | < 10% | < 10% | < 10% | < 10% | < 10% | < 10% | < 10% | < 10% | < 10% | 
3 | CC(C(=O)Nc1nccs1)N1CCN(C)CC1 (stereo unspecified) | < 10% | < 10% | < 10% | 11.2% | 19.4% | < 10% | < 10% | < 10% | < 10% | < 10% | < 10% | < 10% | < 10% | < 10% | < 10% | < 10% | < 10% | < 10% | < 10% | < 10% | inhibition of growth at 10 µM (UACC-257): < 10%; inhibition of growth at 10 µM (SK-OV-3): < 10%; inhibition of growth at 10 µM (TK-10): < 10%
4 | Cc1csc(NC(=O)C(C)N2CCN(C)CC2)n1 (stereo unspecified) | 30.1% | < 10% | < 10% | < 10% | < 10% | 25.5% | 23.5% | 13.3% | < 10% | 16.2% | < 10% | < 10% | < 10% | < 10% | < 10% | 13.3% | < 10% | < 10% | 11.1% | < 10% | inhibition of growth at 10 µM (UACC-257): < 10%; inhibition of growth at 10 µM (SK-OV-3): < 10%; inhibition of growth at 10 µM (TK-10): < 10%
